Among the data in ChEMBL document CHEMBL3352533, “Multi-dimensional target profiling of N,4-diaryl-1,3-thiazole-2-amines as potent inhibitors of eicosanoid metabolism” (Eur J Med Chem, 2014) are Activity values, retold here.

In series [1] the target is T1, Polyunsaturated fatty acid lipoxygenase ALOX12 (Homo sapiens) (UniProt P18054).
T1 sequence (whole entry): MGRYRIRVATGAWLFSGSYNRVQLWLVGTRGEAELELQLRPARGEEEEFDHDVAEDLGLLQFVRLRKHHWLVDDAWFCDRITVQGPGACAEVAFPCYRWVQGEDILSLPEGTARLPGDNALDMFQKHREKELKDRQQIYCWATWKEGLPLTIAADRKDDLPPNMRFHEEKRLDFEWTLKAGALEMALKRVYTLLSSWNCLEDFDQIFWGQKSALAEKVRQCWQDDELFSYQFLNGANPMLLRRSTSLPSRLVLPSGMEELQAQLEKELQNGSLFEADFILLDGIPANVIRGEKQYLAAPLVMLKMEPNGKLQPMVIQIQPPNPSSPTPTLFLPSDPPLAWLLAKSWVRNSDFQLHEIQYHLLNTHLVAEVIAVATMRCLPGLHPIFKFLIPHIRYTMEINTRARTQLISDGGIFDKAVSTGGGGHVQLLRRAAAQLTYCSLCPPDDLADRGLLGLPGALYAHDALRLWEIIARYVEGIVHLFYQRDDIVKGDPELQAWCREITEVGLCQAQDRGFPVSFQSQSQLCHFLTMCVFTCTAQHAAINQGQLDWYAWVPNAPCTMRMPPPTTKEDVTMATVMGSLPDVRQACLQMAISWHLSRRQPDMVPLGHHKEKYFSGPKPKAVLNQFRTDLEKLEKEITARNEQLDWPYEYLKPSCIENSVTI
Kind of series: Inhibition of 12-LO-mediated 12-HPETE formation in human platelets using arachidonic acid as substrate assessed as residual activity at 50 uM preincubated for 15 mins before substrate addition measured after 10 mins. A digest of the protocol: (§1)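 Freshly isolated human platelets (10^8 in 1 ml PBS pH 7.4 with 1 mg/ml glucose and 1 mM CaCl2) preincubated with compound or DMSO 15 min at 37 °C, then 10 µM AA added; 10 min at 37 °C, stopped with ice-cold methanol. HPLC: 12-H(P)ETE for 12-LO, 12-HHT for COX-1; percent of DMSO control, n ≥ 3, mean ± S.E.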

For series [2], the target named is T2, Polyunsaturated fatty acid lipoxygenase ALOX15 (Homo sapiens) (UniProt P16050).
T2 sequence (whole entry): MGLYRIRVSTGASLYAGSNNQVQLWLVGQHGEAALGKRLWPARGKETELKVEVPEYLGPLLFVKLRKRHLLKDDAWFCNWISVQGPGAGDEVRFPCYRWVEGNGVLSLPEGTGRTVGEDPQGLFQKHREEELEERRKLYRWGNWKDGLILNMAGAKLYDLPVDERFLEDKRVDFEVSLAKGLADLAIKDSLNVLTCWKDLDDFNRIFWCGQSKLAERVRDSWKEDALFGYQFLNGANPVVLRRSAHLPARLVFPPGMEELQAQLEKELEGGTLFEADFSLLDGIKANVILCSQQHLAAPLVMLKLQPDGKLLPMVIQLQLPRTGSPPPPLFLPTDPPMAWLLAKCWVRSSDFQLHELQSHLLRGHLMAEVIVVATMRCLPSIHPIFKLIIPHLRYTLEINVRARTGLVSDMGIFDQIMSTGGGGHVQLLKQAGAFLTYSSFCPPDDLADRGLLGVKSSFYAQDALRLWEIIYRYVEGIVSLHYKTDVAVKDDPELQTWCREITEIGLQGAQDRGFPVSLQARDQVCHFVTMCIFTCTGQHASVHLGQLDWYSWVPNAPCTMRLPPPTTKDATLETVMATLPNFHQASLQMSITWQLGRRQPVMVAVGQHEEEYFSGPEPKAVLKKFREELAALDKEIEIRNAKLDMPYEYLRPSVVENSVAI
Kind of series: Inhibition of 15-LO1-mediated 15-HPETE formation in human eosinophil using arachidonic acid as substrate assessed as residual activity at 50 uM preincubated for 15 mins before substrate addition measured after 10 mins. The procedure, abridged:
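Freshly isolated human PMNL (5 × 10^6/ml PBS-glucose, 1 mM CaCl2), with 15-LO1 from contaminating eosinophils, preincubated with compound 15 min at 37 °C; stimulated with 2.5 µM A23187 plus 20 µM AA for 10 min at 37 °C, methanol stop. 15-H(P)ETE peak quantified by HPLC as percent of DMSO control; n ≥ 3, mean ± S.E.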

Series [3] deals with Prostaglandin G/H synthase 1 (Homo sapiens) (UniProt P23219). Put plainly: Inhibition of COX1 in human platelets using arachidonic acid as substrate assessed as residual activity at 50 uM preincubated for 15 mins before substrate addition measured after 10 mins. A digest of the protocol: as §1
Series [4] deals with T3, Prostaglandin G/H synthase 2 (Homo sapiens) (UniProt P35354).
T3 sequence (whole entry): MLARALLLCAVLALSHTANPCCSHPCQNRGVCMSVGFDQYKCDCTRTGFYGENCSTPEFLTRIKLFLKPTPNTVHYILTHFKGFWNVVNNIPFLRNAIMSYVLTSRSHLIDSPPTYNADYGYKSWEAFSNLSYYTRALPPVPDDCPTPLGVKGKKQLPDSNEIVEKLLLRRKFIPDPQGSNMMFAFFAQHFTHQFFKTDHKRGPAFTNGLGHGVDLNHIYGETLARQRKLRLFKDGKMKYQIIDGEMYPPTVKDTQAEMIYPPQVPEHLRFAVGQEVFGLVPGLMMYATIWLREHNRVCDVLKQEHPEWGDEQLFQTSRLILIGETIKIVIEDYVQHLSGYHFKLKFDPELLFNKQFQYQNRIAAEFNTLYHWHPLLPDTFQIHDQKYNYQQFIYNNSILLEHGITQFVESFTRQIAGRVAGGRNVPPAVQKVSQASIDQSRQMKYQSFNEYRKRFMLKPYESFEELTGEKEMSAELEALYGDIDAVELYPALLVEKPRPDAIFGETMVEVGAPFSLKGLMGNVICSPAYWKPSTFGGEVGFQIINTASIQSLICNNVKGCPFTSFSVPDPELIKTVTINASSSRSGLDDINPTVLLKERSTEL
Put plainly: Inhibition of COX2-mediated PGE2 formation in IL1beta/TNFalpha-stimulated human HeLa cells using arachidonic acid as substrate assessed as residual activity at 50 uM measured after 30 mins by ELISA. In kind it is cell-based. A digest of the protocol:
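HeLa cells (3 × 10^4/well) grown 24 h, then induced with 1 ng/ml IL1β and 5 ng/ml TNFα for 24 h; washed three times with PBS containing fatty-acid-free BSA 1 mg/ml. Medium with cytokines plus compound or DMSO for 30 min, stopped on ice; supernatant PGE2 by ELISA, percent of DMSO control. Three experiments, mean ± S.E.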
On the technique in general: In an ELISA, binding on a coated surface is turned into a signal by an enzyme label.

Series [5] in a line: Cytotoxicity against human U937 cells at 30 uM after 48 hrs by LDH assay. To be noted: u-937, 48 h. In kind it is cell-based. The procedure, abridged: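 U937 cells (DSMZ; RPMI, 10% FCS, 37 °C, 5% CO2) seeded at 1.5 × 10^4 cells/well, exposed to test agent or DMSO vehicle for 48 h. Supernatant collected after centrifugation; LDH release quantified by kit, expressed relative to detergent-lysed maximum (100%). Three experiments, mean ± S.E.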

Prostaglandin G/H synthase 1 (Homo sapiens), sequence (P23219 whole entry): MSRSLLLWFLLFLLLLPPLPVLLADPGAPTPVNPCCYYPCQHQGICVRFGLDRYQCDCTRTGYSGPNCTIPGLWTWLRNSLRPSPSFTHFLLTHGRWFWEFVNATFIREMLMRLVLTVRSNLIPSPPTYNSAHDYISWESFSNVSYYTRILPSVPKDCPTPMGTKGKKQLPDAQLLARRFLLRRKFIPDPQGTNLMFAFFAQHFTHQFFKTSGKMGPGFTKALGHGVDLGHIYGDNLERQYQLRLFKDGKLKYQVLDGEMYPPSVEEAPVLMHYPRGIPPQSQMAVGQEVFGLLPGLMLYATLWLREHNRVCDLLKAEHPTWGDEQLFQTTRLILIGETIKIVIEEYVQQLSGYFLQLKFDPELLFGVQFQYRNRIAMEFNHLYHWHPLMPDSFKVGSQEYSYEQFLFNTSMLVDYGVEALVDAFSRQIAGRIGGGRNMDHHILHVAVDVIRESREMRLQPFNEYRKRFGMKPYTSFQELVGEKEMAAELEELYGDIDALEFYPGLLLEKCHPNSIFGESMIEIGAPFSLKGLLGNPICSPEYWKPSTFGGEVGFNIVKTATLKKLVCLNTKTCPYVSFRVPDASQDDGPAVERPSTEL

On to `CCOc1ccc(-c2csc(Nc3ccc(O)cc3)n2)cc1`, for which the Activity in series [1] was over 70%; in series [2], over 70%; in series [3] it was 16.6%; in series [4] it was 2.1%.
As for `O=S(=O)(c1ccc(-c2csc(Nc3ccc(Cl)cc3)n2)cc1)N1CCOCC1`, the Activity in series [1] is over 70%; in series [2], 41.3%; in series [3] it was over 70%; in series [4] it was 39.1%.
As to `COc1ccc(Nc2nc(-c3ccc(Cl)cc3)cs2)c(OC)c1`, the Activity was over 70% in series [1], over 70% in series [2], over 70% in series [3] and 18.4% in series [4].
For the compound `CC(=O)c1cccc(Nc2nc(-c3ccc(Cl)cc3)cs2)c1`, the Activity in series [1] is over 70%; in series [2] it was over 70%; in series [3], 38.7%; in series [4], 59.9%.
Turning to `CC(=O)c1ccc(Nc2nc(-c3ccc(F)cc3)cs2)cc1`, the Activity in series [1] was over 70%; in series [2] it was over 70%; in series [3] it was 56.1%; in series [4] it was 9.1%.
Turning to `COc1ccc(-c2csc(Nc3ccccc3)n2)cc1`, the Activity is over 70% in series [1], 50.3% in series [2], 2% in series [3] and 2.3% in series [4].
For `Oc1cccc(Nc2nc(-c3ccccc3)cs2)c1`, the Activity was over 70% in series [1], over 70% in series [2], 4.1% in series [3] and 2.4% in series [4].
Consider `COc1ccc(Nc2nc(-c3ccc(Cl)cc3)cs2)cc1`, for which the Activity was 1.6% in series [5]; over 70% in series [1]; over 70% in series [2]; 25.6% in series [3]; 3.7% in series [4].
`Clc1ccc(-c2csc(Nc3ccc4c(c3)OCO4)n2)cc1`: the Activity in series [1] was over 70%; in series [2], over 70%; in series [3] it was 3.2%; in series [4], 3.8%.
Consider `Clc1ccc(-c2csc(Nc3ccc4c(c3)OCCO4)n2)cc1`, for which the Activity in series [1] is over 70%; in series [2], over 70%; in series [3] it was 6%; in series [4], 5.5%.
Consider `COc1ccccc1Nc1nc(-c2ccc(Cl)cc2)cs1`, for which the Activity in series [1] is over 70%; in series [2], over 70%; in series [3], 55.8%; in series [4], 5.3%.
As for `Cc1ccc(-c2csc(Nc3ccc(O)cc3)n2)cc1`, the Activity is 14% in series [5]; over 70% in series [1]; 44.6% in series [2]; 18.5% in series [3]; 3.4% in series [4].
In the case of `FC(F)(F)c1ccc(Nc2nc(-c3ccc(Cl)cc3)cs2)cc1`, the Activity was over 70% in series [1], over 70% in series [2], 2.7% in series [3] and over 70% in series [4].
For `Nc1ccc(-c2csc(Nc3ccc(O)cc3)n2)cc1`, the Activity in series [1] is over 70%; in series [2] it was over 70%; in series [3], 26.7%; in series [4], 3.3%.
In the case of `Oc1ccc(-c2csc(Nc3ccc(F)cc3)n2)cc1`, the Activity amounted to 4.2% in series [1], 53.7% in series [2], 2.1% in series [3] and 2.1% in series [4].
In the case of `Oc1ccc(Nc2nc(-c3ccc(Cl)cc3)cs2)cc1`, the Activity in series [5] is 17.5%; in series [1], over 70%; in series [2], over 70%; in series [3], 28.6%; in series [4] it was 4.1%.
Regarding `COc1ccc(Nc2nc(-c3ccccc3)cs2)cc1`, the Activity in series [1] is over 70%; in series [2] it was over 70%; in series [3] it was 2.3%; in series [4] it was 3.2%.
With `Oc1ccc(-c2csc(Nc3ccc(Cl)cc3)n2)cc1`, the Activity in series [5] is 1.4%; in series [1], over 70%; in series [2], 43.1%; in series [3], 3.5%; in series [4] it was 2.1%.
For `Oc1ccc(Nc2nc(-c3ccccc3)cs2)cc1`, in that order: 5.5%, 34.9%, 13%, 16.2% and 3.1%.
On to `Clc1ccc(-c2csc(Nc3ccc(N4CCOCC4)cc3)n2)cc1`, for which the Activity in series [1], in series [2], in series [3] and in series [4] was over 70% in each case.
As to `Clc1ccc(-c2csc(Nc3cc(Cl)cc(Cl)c3)n2)cc1`, the Activity in series [1] was over 70%; in series [2], over 70%; in series [3], 2.3%; in series [4], 30.9%.
Consider `FC(F)(F)Oc1ccc(Nc2nc(-c3ccc(Cl)cc3)cs2)cc1`, for which the Activity in series [1] was over 70%; in series [2], over 70%; in series [3] it was 1.1%; in series [4], 17.8%.
In the case of `COc1ccc(Nc2nc(-c3ccc(Cl)cc3)cs2)cc1OC`, the Activity in series [1] is over 70%; in series [2], over 70%; in series [4], 8.6%.
Regarding `Clc1ccc(-c2csc(Nc3ccccc3)n2)cc1`, the Activity in series [1] was over 70%; in series [2], over 70%; in series [3], 7.7%; in series [4] it was 5%.
For the compound `Oc1cccc(Nc2nc(-c3ccc(Cl)cc3)cs2)c1`, the Activity is over 70% in series [1], 57% in series [2], 19.5% in series [3] and 2.7% in series [4].
